Data from ChEMBL document CHEMBL1177662, “Anti-influenza activity of phenethylphenylphthalimide analogs derived from thalidomide” (Bioorg Med Chem, 2010).
Active and inactive are the calls of the source. No cut-off for these calls is given here.

Legend:
[1] = target: Polymerase acidic protein (Influenza A virus (A/Puerto Rico/8/1934(H1N1))) (UniProt P03433); test: Inhibition of Influenza A (A/PR/8/34/ (H1N1)) RNA polymerase acidin protein endonuclease PA domain assessed as M13mp18 ss DNA at 10 uM
Summary of the method: (§1)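 Recombinant His-tagged PA N-terminal endonuclease domain (residues 1–220), expressed in E. coli and purified by Ni-agarose and anion exchange. 0.35 μg (about 0.1 μM final) in 100 μl buffer at pH 7.3, with 1 μg M13mp18 circular ssDNA substrate and compound at 1 or 10 μM. A no-enzyme control was included. Digestion read by agarose electrophoresis with ethidium bromide staining.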

[2] = target: Polymerase acidic protein (Influenza A virus (A/Puerto Rico/8/1934(H1N1))) (UniProt P03433); test: Inhibition of Influenza A (A/PR/8/34/ (H1N1)) RNA polymerase acidin protein endonuclease PA domain assessed as M13mp18 ss DNA at 1 uM; summary of the method: as §1
[3] = tested on: Influenza A virus; test: Antiviral activity against Influenza A (A/PR/8/34/ (H1N1)) infected in MDCK cells assessed as inhibition of virus-induced cell death; assay type: functional, organism-based; details: A/Puerto Rico/8/1934(H1N1)
Summary of the method: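 Confluent MDCK monolayers (MEM, 10% FBS, 37 °C). Compound (0.63–80 μM, DMSO vehicle) premixed with 100 TCID50 H1N1 PR8 plus trypsin for 30 min at 37 °C, then added to PBS-washed cells. Incubated 4 days at 34 °C, 5% CO2. Formaldehyde-fixed, naphthol blue black stain, OD630 read. Viability scaled to mock (100%) and virus-only (0%) wells. Triplicate; EC50 estimated from dose–response curve.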

[4] = Cytotoxicity against dog MDCK cells; assay type: cell-based, Canis lupus familiaris
Summary of the method: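 Confluent MDCK monolayers (MEM, 10% FBS, 37 °C) exposed without virus to compound (0.63–80 μM, DMSO vehicle), premixed with trypsin 30 min at 37 °C. Incubated 4 days at 34 °C, 5% CO2. Formaldehyde fixation, naphthol blue black staining of viable cells, OD630 read. Triplicate; CC50 estimated from dose–response curve.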

SMILES	inhibition [1]	inhibition [2]	EC50 [3] [µM]	CC50 [4] [µM]
O=C1c2ccccc2C(=O)N1c1ccc(CCc2ccccc2)cc1	inactive	inactive		
O=C1c2c(Cl)c(Cl)c(Cl)c(Cl)c2C(=O)N1c1cccc(CCc2ccccc2)c1	inactive	inactive		
COc1ccc(CCc2ccccc2N2C(=O)c3c(Cl)c(Cl)c(Cl)c(Cl)c3C2=O)cc1OC	inactive	inactive		
O=C1c2ccccc2C(=O)N1c1ccc(CCc2cccc(O)c2)cc1	inactive	inactive	> 80	> 80
O=C1c2c(Cl)c(Cl)c(Cl)c(Cl)c2C(=O)N1c1cccc(/C=C\c2ccccc2)c1	inactive	inactive		
O=C1c2c(Cl)c(Cl)c(Cl)c(Cl)c2C(=O)N1c1cccc(/C=C/c2ccc(O)c(O)c2)c1	inactive	inactive		
O=C1c2ccccc2C(=O)N1c1ccc(/C=C/c2ccccc2)cc1	inactive	inactive		
O=C1c2c(Cl)c(Cl)c(Cl)c(Cl)c2C(=O)N1c1ccc(CCc2cccc(O)c2)cc1	inactive	inactive		
O=C1c2c(Cl)c(Cl)c(Cl)c(Cl)c2C(=O)N1c1ccc(/C=C\c2ccccc2)cc1	inactive	inactive		
COc1ccc(CCc2cccc(N3C(=O)c4c(Cl)c(Cl)c(Cl)c(Cl)c4C3=O)c2)cc1OC	inactive	inactive		
O=C1c2ccccc2C(=O)N1c1ccccc1CCc1ccc(O)c(O)c1	Active	inactive	48	> 80
COc1ccc(CCc2ccc(N3C(=O)c4ccccc4C3=O)cc2)cc1	inactive	inactive		
O=C1c2c(Cl)c(Cl)c(Cl)c(Cl)c2C(=O)N1c1ccccc1CCc1ccccc1	inactive	inactive		
O=C1c2c(Cl)c(Cl)c(Cl)c(Cl)c2C(=O)N1c1cccc(CCc2ccc(O)cc2)c1	inactive	inactive		
O=C1c2c(Cl)c(Cl)c(Cl)c(Cl)c2C(=O)N1c1cccc(/C=C/c2ccccc2)c1	inactive	inactive		
COc1ccc(CCc2ccccc2N2C(=O)c3ccccc3C2=O)cc1OC	inactive		> 80	> 80
O=C1c2ccccc2C(=O)N1c1cccc(CCc2ccc(O)c(O)c2)c1	Active	inactive	26	
COc1ccc(CCc2ccc(N3C(=O)c4c(Cl)c(Cl)c(Cl)c(Cl)c4C3=O)cc2)cc1	inactive	inactive		
O=C1c2c(Cl)c(Cl)c(Cl)c(Cl)c2C(=O)N1c1cccc(CCc2ccc(O)c(O)c2)c1	inactive	inactive	> 80	44

SMILES	inhibition [1]	inhibition [2]	EC50 [3] [µM]	CC50 [4] [µM]
O=C1c2c(Cl)c(Cl)c(Cl)c(Cl)c2C(=O)N1c1ccc(CCc2ccc(O)cc2)cc1	inactive	inactive		
O=C1c2c(Cl)c(Cl)c(Cl)c(Cl)c2C(=O)N1c1cccc(CCc2cccc(O)c2)c1	inactive	inactive		
COc1ccc(CCc2ccc(N3C(=O)c4c(Cl)c(Cl)c(Cl)c(Cl)c4C3=O)cc2)cc1OC	inactive	inactive		
COc1ccc(CCc2cccc(N3C(=O)c4ccccc4C3=O)c2)cc1OC	inactive	inactive		
COc1cccc(CCc2ccc(N3C(=O)c4ccccc4C3=O)cc2)c1	inactive	inactive		
COc1ccc(CCc2ccc(N3C(=O)c4ccccc4C3=O)cc2)cc1OC	inactive	inactive		
O=C1c2c(Cl)c(Cl)c(Cl)c(Cl)c2C(=O)N1c1ccccc1CCc1ccc(O)c(O)c1	inactive	inactive		
O=C1c2c(Cl)c(Cl)c(Cl)c(Cl)c2C(=O)N1c1ccc(/C=C/c2ccccc2)cc1	inactive	inactive		
O=C1c2c(Cl)c(Cl)c(Cl)c(Cl)c2C(=O)N1c1ccc(CCc2ccccc2)cc1	inactive	inactive		
COc1cccc(CCc2cccc(N3C(=O)c4c(Cl)c(Cl)c(Cl)c(Cl)c4C3=O)c2)c1	inactive	inactive		
O=C1c2ccccc2C(=O)N1c1ccc(/C=C/c2ccc(O)c(O)c2)cc1	inactive	inactive		
O=C1c2c(Cl)c(Cl)c(Cl)c(Cl)c2C(=O)N1c1ccc(CCc2ccc(O)c(O)c2)cc1	inactive	inactive	24	> 80
COc1ccc(/C=C/c2cccc(N3C(=O)c4c(Cl)c(Cl)c(Cl)c(Cl)c4C3=O)c2)cc1OC	inactive	inactive		
O=C1c2ccccc2C(=O)N1c1ccc(CCc2ccc(O)cc2)cc1	inactive	inactive		
COc1cccc(CCc2ccc(N3C(=O)c4c(Cl)c(Cl)c(Cl)c(Cl)c4C3=O)cc2)c1	inactive	inactive		
COc1ccc(CCc2cccc(N3C(=O)c4c(Cl)c(Cl)c(Cl)c(Cl)c4C3=O)c2)cc1	inactive	inactive		
O=C1c2ccccc2C(=O)N1c1ccccc1CCc1ccccc1	inactive	inactive		
COc1ccc(/C=C/c2ccc(N3C(=O)c4c(Cl)c(Cl)c(Cl)c(Cl)c4C3=O)cc2)cc1OC	inactive	inactive		
